The nature of data set [1]: Metabolic stability in rat liver S9 fraction assessed as compound remaining at 3 uM measured at 60 mins by LC-MS/MS analysis. Type of data set: ADME, subcellular. Particulars: read-out: Stability.
A short description of data set [2]: Metabolic stability in human liver S9 fraction assessed as compound remaining at 3 uM measured at 60 mins by LC-MS/MS analysis. The note with it: read-out: Stability. Type of data set: ADME, subcellular.
Data set [3] can be described thus: Metabolic stability in rat liver microsome assessed as compound remaining at 3 uM measured at 30 mins in presence of NADPH by LC-MS/MS analysis. Type of data set: ADME. The note with it: liver microsomes, read-out: Stability. An outline of the steps:
(§1)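 Liver microsomes at 0.3 mg/mL with 1 mM NADPH in 200 mM phosphate buffer plus 2 mM MgCl2, pH 7.4, at 37 °C. Substrate 3 µM, incubated 30 min, triplicate. Percent remaining measured by LC-MS/MS.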

Data set [4] is described as follows: Metabolic stability in human liver microsome assessed as compound remaining at 3 uM measured at 30 mins in presence of NADPH by LC-MS/MS analysis. Type of data set: ADME. Particulars: liver microsomes, read-out: Stability. An outline of the steps: as §1
In data set [5] the test system is P-glycoprotein (human). In words: Efflux ratio of apparent permeability in MDCK-II cells expressing human P-glycoprotein gene at 10 uM measured at 2 hrs by LC-MS/MS analysis. Type of data set: ADME, cell-based, Canis lupus familiaris. The note with it: dog, MDCK-MDR1.
In data set [6] the test system is Onchocerca volvulus. In words: Antiparasitic activity against Onchocerca volvulus L5 assessed as reduction in motility at 1 uM. More on the design: scale not given: the % may be the effect or the level left.
Data set [7] is described as follows: Kinetic solubility of compound incubated for 24 hrs. Type of data set: physicochemical. Particulars: 24 h. A digest of the protocol: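 10 mM DMSO stock diluted into buffer to 200 µM final, 2% DMSO, run in duplicate. Buffers were pH 7.4 0.1 M potassium phosphate, pH 2.2, 6.8 and 5. Shaken 24 h at room temperature in a filter plate, then filtered by positive pressure. Single-point calibration against DMSO standards.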

From ChEMBL document CHEMBL5137098, “Discovery of Substituted Di(pyridin-2-yl)-1,2,4-thiadiazol-5-amines as Novel Macrofilaricidal Compounds for the Treatment of Human Filarial Infections” (J Med Chem, 2022) come the findings set out here.

For the compound `Cc1cccnc1N(C)c1nc(-c2ccc(OC(C)C)cn2)ns1`, the remaining at 1 h, 3 µM was determined as 81% in data set [1] and 96% in data set [2].
Turning to `Cc1cccnc1Nc1nnc(-c2ccc(OC3CCOCC3)cn2)s1`, the figures for the remaining at 0.5 h, 3 µM in data set [3] and in data set [4] were 89% and 100%, respectively.
As to `COc1cccnc1Nc1nc(-c2cc(C)ccn2)ns1`, the values for the remaining at 1 h, 3 µM in data set [1] and in data set [2] were 70% and 72%, respectively.
`Cc1cccnc1N(c1nc(-c2ccc(OC(C)C)cn2)ns1)C(C)C`: the remaining at 1 h, 3 µM in data set [1] stood at 60%; in data set [2], 79%.
As to `Cc1cccnc1Nc1nc(-c2ccc(OC3CCN(C4CC4)CC3(F)F)cn2)ns1` (stereo not drawn), the remaining at 1 h, 3 µM in data set [1] worked out at 32%; in data set [2], 52%.
The like results for `Cc1cccnc1Nc1nc(-c2cc(C#N)c(OC(C)C)cn2)ns1` were, in that order, 84% and 100%.
The like results for `Cc1cccnc1Nc1nc(-c2ccc(OC3CCOCC3)cn2)ns1` were, in that order, 82% and 84%.
`CC(C)Oc1cnc(-c2nsc(Nc3ncccc3N3CCCC3=O)n2)cc1C(F)(F)F`: the efflux ratio at 2 h, 10 µM in data set [5] was found to be 3.9.
As to `Cc1cccnc1Nc1nc(-c2ncc(OC(C)C)cn2)ns1`, the remaining at 0.5 h, 3 µM in data set [3] came to 90%; in data set [4], 96%.
Turning to `CNc1cccnc1Nc1nc(-c2ccc(OC(C)C)cn2)ns1`, the remaining at 1 h, 3 µM in data set [1] was 73%; in data set [2] it was 86%.
For `CC(C)Oc1ccc(-c2nsc(Nc3ncccc3C(=O)N(C)C)n2)nc1`, the efflux ratio at 2 h, 10 µM in data set [5] stood at 11.
In the case of `CN(C)c1cccnc1Nc1nc(-c2ccc(OC3CC3)cn2)ns1`, the Activity in data set [6] was determined as 100%. Moreover, the remaining at 1 h, 3 µM is 91% in data set [1] and 100% in data set [2].
In the case of `CC(C)Oc1cnc(-c2nsc(Nc3ncccc3C(C)C)n2)cc1C(F)(F)F`, the remaining at 0.5 h, 3 µM in data set [3] came out at 96%; in data set [4], 97%.
Consider `CC(C)Oc1ccc(-c2nsc(Nc3cc(C(F)(F)F)c(C(C)C)cn3)n2)nc1`, for which the remaining at 1 h, 3 µM in data set [1] and in data set [2] was 100% in each case.
On to `c1ccc(Nc2nc(-c3ccccn3)ns2)nc1`, for which the remaining at 1 h, 3 µM in data set [1] and in data set [2] was 83% each time.
As to `Cc1cccnc1Nc1nc(-c2cc(C(=O)N(C)C)ccn2)ns1`, the results for the remaining at 1 h, 3 µM in data set [1] and in data set [2] were 78% and 89%, respectively.
The like results for `CC(C)c1cnc(Nc2nc(-c3ncccc3OC3CC3)ns2)cc1C(F)(F)F` were, in that order, 93% and 100%.
The like results for `CC(C)Oc1ccc(-c2nsc(N(C)c3ncccc3C(C)C)n2)nc1` were, in that order, 4% and 32%.
The like results for `Cc1ccnc(-c2nsc(Nc3ncccc3C(F)(F)F)n2)c1` were, in that order, 61% and 56%.
`Cc1cccnc1Nc1nc(-c2cc(C3CCN(C)CC3)ccn2)ns1`: the remaining at 1 h, 3 µM in data set [1] is 81%; in data set [2], 78%.
For `CC(C)Oc1cnc(-c2nsc(Nc3ncccc3N(C)C(=O)C3CC3)n2)cc1C(F)(F)F`, the efflux ratio at 2 h, 10 µM in data set [5] turned out to be 2.2.
As to `COc1cccnc1Nc1nc(-c2ccc(OC(C)C)cn2)ns1`, the remaining at 1 h, 3 µM in data set [1] and in data set [2] was 100% in each case.
For `CN1CCC(Oc2ccc(Nc3nc(-c4ccccn4)ns3)nc2)CC1`, the remaining at 1 h, 3 µM came to 99% in data set [1] and 88% in data set [2].
As for `CC(C)c1cccnc1Nc1nc(-c2ccc(OC3CC3)cn2)ns1`, in data set [6], the Activity was 100%. Also, in data set [7], the Kinetic_solubility is 0.2 µM. In addition, the results for the remaining at 1 h, 3 µM in data set [1] and in data set [2] were 78% and 39%, respectively.
As for `Cc1cccnc1Nc1nnc(-c2ccc(OC3CCOCC3)cn2)o1`, the remaining at 0.5 h, 3 µM in data set [3] worked out at 39%; in data set [4] it was 83%.
Consider `Cc1cccnc1Nc1nc(-c2ccc(OC3CCOCC3)cn2)no1`, for which the remaining at 1 h, 3 µM in data set [1] is 85%; in data set [2], 98%.
The like results for `CC(C)c1ccnc(-c2nsc(Nc3ncccc3C(F)(F)F)n2)c1` were, in that order, 27% and 45%.
Consider `CC(=O)N(C)c1cc(C(F)(F)F)cnc1Nc1nc(-c2ccc(OC(C)C)cn2)ns1`, for which the efflux ratio at 2 h, 10 µM in data set [5] amounted to 4.1.
As for `Cc1cccnc1Nc1nc(-c2cc(C(=O)N(C)C)c(OC(C)C)cn2)ns1`, the results for the remaining at 0.5 h, 3 µM in data set [3] and in data set [4] were 90% and 91%, respectively.
As for `CC(C)Oc1ccc(-c2nsc(Nc3ncccc3C(N)=O)n2)nc1`, in data set [5], the efflux ratio at 2 h, 10 µM came out at 4.6.
Same read-out and setting: then `CC(=O)N(C)c1cc(C(F)(F)F)cnc1Nc1nc(-c2cc(C(C)C)ccn2)ns1`, with 8.4.
`Cc1cccnc1Nc1nc(-c2ccc(C(=O)N(C)C)cn2)ns1`: the remaining at 1 h, 3 µM in data set [1] came to 94%; in data set [2], 97%.
The like results for `COc1ccc(Nc2nc(-c3ccccn3)cs2)nc1` were, in that order, 51% and 59%.
For the compound `Cc1cccnc1Nc1nsc(-c2ccc(OC3CCOCC3)cn2)n1`, the remaining at 0.5 h, 3 µM was 89% in data set [3] and 77% in data set [4].
As to `Cc1cccnc1Nc1nc(-c2cc(C#N)ccn2)ns1`, the remaining at 1 h, 3 µM is 78% in data set [1] and 65% in data set [2].
The like results for `Cc1cccnc1Nc1nc(-c2ccc(OC3CC4(C3)CN(C3CC3)C4)cn2)ns1` were, in that order, 53% and 58%.
The like results for `Cc1cccnc1Nc1nc(-c2ccc(C#N)cn2)ns1` were, in that order, 73% and 66%.
As to `Cc1cccnc1Nc1nc(-c2ccc(OC3CC3)cn2)ns1`, in data set [6], the Activity was found to be 100%. In addition, the remaining at 1 h, 3 µM in data set [1] was 61%; in data set [2], 76%.
Take `Cc1cccnc1Nc1nc(-c2cnc(OC(C)C)cn2)ns1`: the remaining at 1 h, 3 µM in data set [1] is 74%; in data set [2] it was 81%.
With `CC(C)Oc1cc(-c2nsc(Nc3ncccc3N(C)C)n2)ncc1C(F)(F)F`, the remaining at 1 h, 3 µM in data set [1] was 8%; in data set [2], 100%.
With `CC(=O)N(C)c1cccnc1Nc1nc(-c2cc(C(F)(F)F)c(OC(C)C)cn2)ns1`, the efflux ratio at 2 h, 10 µM in data set [5] amounted to 4.5.
Turning to `CC(C)Oc1cnc(-c2nsc(Nc3ncccc3N(C)C)n2)cc1C(F)(F)F`, the remaining at 0.5 h, 3 µM in data set [3] came to 93%; in data set [4] it was 98%.
Turning to `CC(=O)N(C)c1cc(C(F)(F)F)cnc1Nc1nc(-c2cc(OC(C)C)ccn2)ns1`, the Kinetic_solubility in data set [7] amounted to 0.4 µM. Further, the efflux ratio at 2 h, 10 µM in data set [5] is 15.2.

For orientation: efflux ratio means the permeability from basolateral to apical divided by that in the opposite direction, in the common usage.
